A short description of series [1]: melting temperature; fluorescence melt of hairpins on a sequencing array, two-state fit, raised by 9.35 °C to match UV melts. To be noted: sodium 0.088 M. The gist of the method: (§1)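 With Cy3 and quencher oligos annealed, library hairpins on a sequenced MiSeq flow cell were imaged for Cy3 fluorescence in 50 mM Na-HEPES pH 8.0, 25 mM NaCl, in 2.5 °C steps up to 60 °C. Melting temperature and folding enthalpy were derived from bootstrapped two-state fits of signals normalised to pre-quench Cy3 and to control constructs. Four replicates were combined by inverse variance, with fitted temperatures raised by 9.35 °C to match UV melts.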

The nature of series [2]: folding enthalpy; higher = less favourable; fluorescence melt of hairpins on a sequencing array, two-state fit. To be noted: sodium 0.088 M. The method in brief: as §1

On to GTGCACCGAAAGGTACAC (((.(((....))).))), for which the Tm in series [1] turned out to be 53.7 °C. For the same sequence, the folding enthalpy in series [2] is -36.5 kcal/mol.
GTGCACCGAAAGGTTCAC (((.(((....))).))): in series [1], the Tm came to 50.5 °C. Also, the folding enthalpy in series [2] was -42 kcal/mol.
The like results for GTGCACGAAAGTGACAC ((((((....))).))) were, in that order, 52.9 °C and -25.9 kcal/mol.
The like results for GTGCACGAAAGTGGCCAC ((((((....)))..))) were, in that order, 40.6 °C and -13.3 kcal/mol.
For GTGCACGAAAGTGTTCAC ((((((....)))..))) the same measures were 37.4 °C and -12.3 kcal/mol.
With GTGCACGGAAACGTGCGC (.(((((....))))).), the Tm in series [1] was found to be 63.9 °C. Also, the folding enthalpy in series [2] is -14.7 kcal/mol.
For GTGCAGCGAAAGCTCAC (((.(((....)))))) the same measures were 50.8 °C and -27 kcal/mol.
The like results for GTGCAGGGAAACCCACAC (((..((....))..))) were, in that order, 32.4 °C and -19.2 kcal/mol.
For GTGCAGGGAAACCCGCAC ((((.((....)).)))) the same measures were 54.9 °C and -42.2 kcal/mol.
Regarding GTGCAGGGAAACCTGTGC (..((((....))))..), in series [1], the Tm was 44.6 °C. In addition, in series [2], the folding enthalpy was -21.6 kcal/mol.
Take GTGCAGTCGAAAGACCAC (((..(((....)))))): the Tm in series [1] was found to be 38.7 °C. In addition, in series [2], the folding enthalpy is -16.4 kcal/mol.
For GTGCATCGAAAGATACAC (((.(((....))).))) the same measures were 47 °C and -35.2 kcal/mol.
The like results for GTGCATGGAAACGTGCAC (((((.(....).))))) were, in that order, 55.8 °C and -47 kcal/mol.
The like results for GTGCCACGAAAGTGCAC (((.(((....)))))) were, in that order, 58.5 °C and -27.5 kcal/mol.
GTGCCAGGAAACTGACAC (((.(((....))).))): the Tm in series [1] is 47.5 °C. Besides, in series [2], the folding enthalpy was -35.5 kcal/mol.
For GTGCCCCGAAAGGGTCAC (((.(((....))).))) the same measures were 57.7 °C and -34.6 kcal/mol.
The like results for GTGCCCGAAAGGGAGCAC ((((((....)))..))) were, in that order, 55.6 °C and -25.2 kcal/mol.
For GTGCCCGAAAGGGCCCAC ((((((....)))..))) the same measures were 41 °C and -5.79 kcal/mol.
With GTGCCCGAAAGGGCGCAC ((((((....)))..))), in series [1], the Tm is 64.8 °C. The folding enthalpy in series [2] was -8.85 kcal/mol.
Turning to GTGCCCGAAAGGGGACAC ((((((....)))..))), the Tm in series [1] is 67 °C. In series [2], the folding enthalpy was -12.2 kcal/mol.
The like results for GTGCCCGAAAGGGGTCAC ((((((....)))..))) were, in that order, 48.6 °C and -15.7 kcal/mol.
With GTGCCCGGAAACAGGCAC (((((.(....).))))), the Tm in series [1] came out at 54.9 °C. Further, the folding enthalpy in series [2] was -40.4 kcal/mol.
The like results for GTGCCGGGAAACCGGTAC ((.((((....)))).)) were, in that order, 57.2 °C and -30.3 kcal/mol.
The like results for GTGCCGGGAAACTGGCGC (.(((.(....).))).) were, in that order, 53.4 °C and -30.4 kcal/mol.
The like results for GTGCCTGGAAACAGGTAC ((.((((....)))).)) were, in that order, 53.6 °C and -32.7 kcal/mol.
For GTGCGACGAAAGTCACAC (((.(((....))).))), the Tm in series [1] was determined as 54.3 °C. Further, the folding enthalpy in series [2] was -43.9 kcal/mol.
The like results for GTGCGAGGAAACTCGCGC (.(((((....))))).) were, in that order, 66.2 °C and -18.2 kcal/mol.
Consider GTGCGCGAAAGCGGTCAC ((((((....)))..))), for which the Tm in series [1] was determined as 43.5 °C. For the same sequence, in series [2], the folding enthalpy was -14.1 kcal/mol.
For the sequence GTGCGCGAAAGCGTGCAC ((((((....)))..))), the Tm in series [1] was 59.3 °C. Besides, the folding enthalpy in series [2] is -17.3 kcal/mol.
The like results for GTGCGCGGAAACGCGTAC ((.((((....)))).)) were, in that order, 65.5 °C and -20.1 kcal/mol.
For GTGCGCTCGAAAGAGCAC (((..(((....)))))) the same measures were 59.9 °C and -14.1 kcal/mol.
Turning to GTGCGGACGAAAGTCCAC (((..(((....)))))), the Tm in series [1] came out at 60.9 °C. The folding enthalpy in series [2] was -12 kcal/mol.
The like results for GTGCGGGGAAACCCGCGC (.(((((....))))).) were, in that order, 67.2 °C and -16.1 kcal/mol.
The like results for GTGCGGGGAAACCCGTGC (..((((....))))..) were, in that order, 53.8 °C and -19.2 kcal/mol.
Consider GTGCGGTCGAAAGACCAC (((..(((....)))))), for which the Tm in series [1] was 57.5 °C. Besides, the folding enthalpy in series [2] is -13.3 kcal/mol.
The like results for GTGCGTCCGAAAGGACAC (((..(((....)))))) were, in that order, 60.4 °C and -9.8 kcal/mol.
GTGCGTCGAAAGACTCAC (((.(((....))).))): in series [1], the Tm turned out to be 49.6 °C. Also, the folding enthalpy in series [2] is -40.2 kcal/mol.
The like results for GTGCGTGGAAACATGCAC ((((.((....)).)))) were, in that order, 58.4 °C and -48.5 kcal/mol.
For GTGCTCGAAAGAGAACAC ((((((....)))..))) the same measures were 44.5 °C and -19.6 kcal/mol.
As to GTGCTCGAAAGAGACAC ((((((....))).))), in series [1], the Tm turned out to be 47.3 °C. Besides, the folding enthalpy in series [2] is -22.4 kcal/mol.
For GTGCTCGAAAGAGGGCAC ((((((....)))..))) the same measures were 48.9 °C and -22.9 kcal/mol.
For GTGCTCGAAAGAGTCAC ((((((....))).))) the same measures were 49.7 °C and -26.7 kcal/mol.
Consider GTGCTCGCGAAAGCGCAC (((..(((....)))))), for which, in series [1], the Tm was found to be 49.2 °C. In addition, the folding enthalpy in series [2] is -17.4 kcal/mol.
For GTGCTGAAAAGCAC (((((....))))) the same measures were 66 °C and -28.1 kcal/mol.
With GTGCTGCGAAAGCATCAC (((.(((....))).))), the Tm in series [1] turned out to be 52 °C. Further, the folding enthalpy in series [2] was -31.9 kcal/mol.
For GTGCTGGGAAACCGGCAC ((((.((....)).)))) the same measures were 61 °C and -41.1 kcal/mol.
Turning to GTGCTGTCGAAAGACCAC (((..(((....)))))), the Tm in series [1] came out at 45.4 °C. Besides, the folding enthalpy in series [2] was -13.1 kcal/mol.
For the sequence GTGCTTCGAAAGAACCAC (((.(((....))).))), in series [1], the Tm amounted to 34.8 °C. Also, the folding enthalpy in series [2] was -27.8 kcal/mol.
For GTGCTTGGAAACGAGCAC (((((.(....).))))) the same measures were 55.5 °C and -40.1 kcal/mol.
For GTGCTTTCGAAAGAACAC (((..(((....)))))) the same measures were 36.7 °C and -19.8 kcal/mol.
The like results for GTGGAAGGAAACTCCCAC ((((.((....)).)))) were, in that order, 38.6 °C and -36.2 kcal/mol.
As for GTGGAAGGAAACTTCTGC (..((((....))))..), the Tm in series [1] worked out at 34.1 °C. In addition, the folding enthalpy in series [2] was -14.4 kcal/mol.
Consider GTGGACCCGAAAGGGCAC (((..(((....)))))), for which the Tm in series [1] turned out to be 49.3 °C. Also, the folding enthalpy in series [2] is -16.6 kcal/mol.
For GTGGACGAAAGTCCGCAC ((((((....)))..))) the same measures were 55.7 °C and -11.8 kcal/mol.
For GTGGACGAAAGTCGGCAC ((((((....)))..))) the same measures were 39.8 °C and -15.5 kcal/mol.
In the case of GTGGACGGAAACGTTCGC (.(.(((....))).).), the Tm in series [1] was 45 °C. For the same sequence, the folding enthalpy in series [2] is -26.6 kcal/mol.
For GTGGAGCGAAAGCTACAC (((.(((....))).))) the same measures were 68.2 °C and -30.8 kcal/mol.
The like results for GTGGAGCGAAAGCTGCAC (((.(((....))).))) were, in that order, 62.4 °C and -34 kcal/mol.
For GTGGAGGAAACTCCAC ((((((....)))))) the same measures were 60.1 °C and -35.2 kcal/mol.
For GTGGAGGGAAACCTCCGC (.(((((....))))).), in series [1], the Tm amounted to 56.2 °C. Besides, the folding enthalpy in series [2] is -37.6 kcal/mol.
For GTGGATACGAAAGTACAC (((..(((....)))))) the same measures were 36.8 °C and -13.5 kcal/mol.
For GTGGATGGAAACATCCAC (((((((....))))))) the same measures were 65.1 °C and -50.1 kcal/mol.
For GTGGATGGAAACATCTAC ((.((((....)))).)) the same measures were 46.8 °C and -31 kcal/mol.
As to GTGGATGGAAACATCTGC (..((((....))))..), the Tm in series [1] was 37.6 °C. Further, in series [2], the folding enthalpy was -23 kcal/mol.
For GTGGCACGAAAGTGCAC (((.(((....)))))) the same measures were 52.1 °C and -11 kcal/mol.
The like results for GTGGCAGGAAACCGCCAC (((((.(....).))))) were, in that order, 55.9 °C and -46.8 kcal/mol.
For GTGGCAGGAAACTGCTGC (..((((....))))..) the same measures were 44.2 °C and -17.4 kcal/mol.
GTGGCAGGAAACTGTCGC (.(.(((....))).).): the Tm in series [1] came out at 45.7 °C. In addition, the folding enthalpy in series [2] was -27.3 kcal/mol.
Turning to GTGGCATCGAAAGATCAC (((..(((....)))))), the Tm in series [1] was 34.2 °C. The folding enthalpy in series [2] is -12.8 kcal/mol.
GTGGCCCGAAAGGGCAC (((.(((....)))))): in series [1], the Tm was determined as 62 °C. In addition, the folding enthalpy in series [2] is -10.3 kcal/mol.
The like results for GTGGCCGAAAGGCAACAC ((((((....)))..))) were, in that order, 55.5 °C and -13.3 kcal/mol.
The like results for GTGGCCGAAAGGCCCAC ((((((....))).))) were, in that order, 57.5 °C and -10.5 kcal/mol.
The like results for GTGGCCGAAAGGCCCCAC ((((((....)))..))) were, in that order, 38.1 °C and -5.99 kcal/mol.

(Values after the array DNA melting data of Ke et al. (doi:10.1101/2024.01.08.574731).)
